A selection: hits, their analogues and other compounds. The true share with any hit is near 4.3%.
Rtt109 HAT inh: C. albicans Rtt109 histone acetyltransferase inhibition | Q5AAJ8 | purified Rtt109/Vps75, ThioGlo CoA-SH fluorescence, 4 h | AID 540336 | inhibition, % at 34.9 µM | hit rate 0.16% among 330,000;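 active = inhibition of at least 50% in every replicate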
Target sequence (Q5AAJ8 whole entry, looked up): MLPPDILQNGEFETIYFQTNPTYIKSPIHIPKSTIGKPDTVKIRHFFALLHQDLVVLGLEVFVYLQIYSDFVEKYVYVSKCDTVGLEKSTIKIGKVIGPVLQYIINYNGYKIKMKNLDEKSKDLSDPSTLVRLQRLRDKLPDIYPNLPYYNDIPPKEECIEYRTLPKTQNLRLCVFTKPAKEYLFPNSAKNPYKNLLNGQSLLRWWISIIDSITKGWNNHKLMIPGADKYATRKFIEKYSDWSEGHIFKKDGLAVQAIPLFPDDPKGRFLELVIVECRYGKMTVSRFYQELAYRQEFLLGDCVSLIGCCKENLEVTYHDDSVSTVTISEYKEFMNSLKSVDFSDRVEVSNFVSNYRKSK
CAL PDZ FP-1: blocks peptide binding to human CAL PDZ domain. Q9HD26. purified CAL PDZ, TMR-peptide fluorescence polarization, 1 h. inhibition, % at 20 µM. hit rate 0.02% among 330,000. AID 504414;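 active = highest replicate inhibition of at least 40%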;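 also: plate controls were DMSO neutral control wells for no effect and unlabeled competitor peptide control wells for full effect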
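Material: tagged CAL PDZ protein CerCALP, purified; buffer or medium: sodium phosphate/NaCl buffer pH 7.4 with TCEP, IgG, Thesit; also added: fluorescent TMR peptide probe; schedule: 1 h incubation at room temperature before polarization reading; technique: fluorescence polarization from S- and P-plane intensities, G-factor corrected; control set: unlabelled peptide and DMSO controls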
ALR inh: blocks human ALR sulfhydryl oxidase activity. inhibition, % (test concentration not listed). P55789. purified ALR, DTT oxidation, H2O2 HRP-luminol luminescence. hit rate 3.8% among 290,000;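 active = mean replicate inhibition above about 79%, with every replicate also reaching it, limit read from the data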
Target sequence (P55789 whole entry, looked up): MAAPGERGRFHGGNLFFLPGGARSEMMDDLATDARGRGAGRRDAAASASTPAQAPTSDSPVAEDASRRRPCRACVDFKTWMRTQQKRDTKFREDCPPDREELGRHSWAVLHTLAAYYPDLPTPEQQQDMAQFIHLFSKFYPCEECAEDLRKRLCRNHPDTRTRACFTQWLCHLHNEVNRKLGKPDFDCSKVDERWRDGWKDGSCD
Dyrk1A ADPGlo: inhibitors of rat Dyrk1A kinase; Q63470; ADP-Glo luminescence, NFATc1 peptide; inhibition, % at 12.5 µM; hit rate 0.43% among 310,000; in the data active = inhibition above about 50%;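 also: plate controls were vehicle with enzyme for no effect and no enzyme for full effect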
CAL PDZ FP-2: blocks peptide binding to the human CAL PDZ domain. purified CAL PDZ, TMR-peptide fluorescence polarization, 1 h. Q9HD26. hit rate 0.92% among 300,000. AID 602252. inhibition, % at 24.9 µM;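 active = mean inhibition of at least 30% with at least half of replicates also reaching 30%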;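 also: 0% = DMSO neutral control and 100% = excess unlabeled competitor peptide PRC23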
Active calls of the source: *; . = no result given; + = active, no number.

SMILES	Rtt109 HAT inh	CAL PDZ FP-1	ALR inh	Dyrk1A ADPGlo	CAL PDZ FP-2
COc1cc2c(c(NC(C)=O)c1)N(C(C)=O)CCC2	-2.0	-4.2	.	.	9.5
COc1ccc(S(=O)(=O)Nc2c(C(=O)O)[nH]c3ccc(OC)cc23)cc1	14.9	-2.7	97.7*	9.2	-5.3
COc1cc([N+](=O)[O-])cc2sc(NC(C)=O)nc12	5.4	-0.2	-75.2	-2.0	3.1
CCC(C)Nc1nc2c(c(=O)n(C)c(=O)n2C)n1Cc1ccc(F)cc1 (centres undefined)	1.2	-1.4	89.7*	0.7	-2.2
CCOC(=O)/C(C#N)=C1/C=CN(c2ccc(C)cc2)C=N1	7.9	-3.0	-6.7	1.5	0.6
COC(=O)c1cc2ccccc2c([N+](=O)[O-])c1O	-2.6	-0.3	.	40.4	107.7*
Cc1ccc(CNC(=O)CCc2nnc(Cc3ccc(-c4ccccc4)cc3)o2)o1	1.8	0.3	96.8*	2.2	-5.4
CCCCCC(=O)NNC(=S)NC(=O)c1ccc([N+](=O)[O-])cc1	.	-0.1	88.3*	6.3	-6.5
CCOC(=O)c1c(NC(=O)CSc2nnc(CNc3ccc(F)cc3)o2)sc(C)c1C	0.6	0.6	-4.9	-3.9	6.7
CCc1ccc(NC(=O)N(CCN2CCOCC2)Cc2ccc3c(c2)CCCN3CC)cc1	6.7	-0.5	98.5*	5.3	.
NC(=O)c1cc(N)ccc1N1CCCCC1	4.6	0.7	99.1*	-0.5	1.8
CN1CCc2nc(SCC(=O)Nc3ccc(Cl)cc3)c(C#N)cc2C1	20.0	-2.8	99.5*	0.8	-1.3
CCC(C(=O)NC1CC(C)(C)NC(C)(C)C1)c1ccccc1 (centres undefined)	-3.5	4.0	-18.7	-4.7	-3.2
COC(=O)c1ccc(COc2ccc(/C=N/O)cc2)o1	-5.7	0.4	98.5*	-5.5	.
COC(=O)c1ccc(N2CCN(C)CC2)c(NC(=O)COc2cccc(C)c2)c1	-2.5	-2.8	2.6	-2.7	-1.9
CC(C(=O)N1CCc2ccccc21)n1cnc2c1c(=O)n(C)c(=O)n2C (centres undefined)	-2.1	0.2	.	.	0.4
COc1ccccc1CNC(=O)C1CCN(S(=O)(=O)c2ccc3c(c2)C(C)(C)C(=O)N3C)CC1	-30.8	-1.1	-3.1	0.6	.
Cc1cc(C)c(Cc2c(C)nc3c(C(=O)NCc4ccco4)cnn3c2C)c(C)c1	-6.7	.	-3.9	6.7	-4.4
CCN1CCN(C(=O)CS(=O)(=O)Cc2nc(-c3cccc(OC)c3)oc2C)CC1	-10.5	-2.3	98.8*	-2.1	-4.8
Cc1occc1-c1nnc(SCC(N)=O)o1	-8.0	0.6	-4.8	3.0	9.2
Cc1cc(OC(=O)C(c2ccccc2)c2ccccc2)c([N+](=O)[O-])c(=O)[nH]1	-29.0	-0.4	6.8	-2.9	2.1
CCc1cc(=O)[nH]c(SCCC(F)=C(F)F)n1	-0.6	-0.4	0.1	8.1	1.8
CCN1CCN(CCCNC(=O)C2c3ccccc3C(=O)N(c3ccc(OC)cc3)C2c2ccc(OC)cc2)CC1 (centres undefined)	15.0	0.1	1.2	0.6	-0.8
Cc1ccc(C(=O)N[C@H](C(=O)OCc2nnc(-c3ccccc3)o2)C(C)C)cc1	-25.4	0.3	-1.4	-1.6	49.9*
COc1cc(C(C)=O)ccc1O	-3.0	-1.1	.	-0.5	-0.2
SMILES	Rtt109 HAT inh	CAL PDZ FP-1	ALR inh	Dyrk1A ADPGlo	CAL PDZ FP-2
O=C(COC(=O)Cc1ccc(S(=O)(=O)N2CCOCC2)s1)Nc1ccc(F)cc1F	-7.5	0.0	-13.4	.	44.8*
COc1ccc(Nc2cccc(Cl)c2)c(C(=O)O)c1	2.6	-0.3	98.4*	0.0	1.3
COc1ccc(OCC(=O)Nc2cccc(C(=O)Nc3ccccc3C(=O)O)c2)cc1	9.7	-4.8	48.1	8.5	-3.8
CCOC(=O)c1ccccc1NC(=O)CSc1ccc(-c2ccccn2)nn1	2.7	-1.9	0.4	-6.5	50.7*
COc1cc(C(=O)C(=O)c2ccc(O)c(OC)c2)ccc1O	27.9	-1.4	99.5*	-1.2	-4.5
COc1ccc(OC)c(N(CC(=O)N2CCOCC2)S(C)(=O)=O)c1	7.9	0.1	-0.1	-3.7	-5.6
CCN(CC)c1ccc(CNc2nc3ccccc3n2CCN2CCCCC2)cc1	3.0	-0.4	98.5*	-0.8	42.6*
O=C(CSc1ncnc2scc(-c3ccc(Cl)cc3)c12)NCc1ccc2c(c1)OCO2	-5.0	-1.6	.	-6.0	-0.8
COc1cccc(CNC(=O)CCC2CCCN(C(=O)C3CCOCC3)C2)c1 (centres undefined)	-14.9	0.0	-13.6	-3.0	1.8
Cc1cc(C2C(C#N)=C(N)SC(N)=C2C#N)c(C)s1	11.4	-3.3	99.1*	19.0	-2.0
CCC(C)NC(=O)C1CCN(S(=O)(=O)c2cc([N+](=O)[O-])ccc2Cl)CC1 (centres undefined)	54.1*	0.3	-13.7	3.5	.
Cc1ccnc(NC(=O)c2cc(-c3ccc(Cl)s3)nc3ccccc23)c1	-45.0	-3.1	1.3	-9.0	-3.6
COCCCNC(=O)c1ccc2c(=O)n(CC3CCCO3)c(=S)[nH]c2c1 (centres undefined)	2.0	-1.7	86.8*	1.9	-7.3
CC(=O)Nc1cccc(NC(=O)CSc2nc(=O)n(Cc3ccccn3)c3c2CCC3)c1	-3.4	-2.2	98.4*	-4.7	-2.8
O=C(COc1cccc(C(F)(F)F)c1)NCC(c1cccs1)N1CCOCC1 (centres undefined)	-3.0	-1.4	-11.8	.	-0.8
CCOC(=O)c1c(NC(C)=O)sc2c1C1CCN2CC1	5.5	-2.7	5.6	-1.2	-2.0
CC(=O)Nc1ccc(OCC(O)CN2CCN(c3cc(Cl)ccc3C)CC2)cc1 (centres undefined)	26.3	-0.9	-3.2	2.6	-4.3
CCCCn1c(N)c(N(Cc2ccccc2OC)C(=O)c2sccc2C)c(=O)[nH]c1=O	50.4*	-3.0	-4.2	5.4	-1.5
O=C(COC(=O)c1ccccn1)Nc1ncc(C(F)(F)F)cc1Cl	-2.3	.	-1.3	-0.6	-3.1
C/C(=N\Nc1cccc(C(=O)O)c1)c1cc2ccccc2o1	-0.6	2.1	98.8*	12.0	4.7
Cc1nc(N2C(=O)C(=O)/C(=C(/O)c3ccccc3)C2c2ccco2)sc1C (centres undefined)	15.3	-1.6	0.2	3.9	1.2
COc1ccc(/C=N/NC(=S)N[C@H]2CC3CCC2C3)cc1 (some centres undefined)	-15.7	1.2	0.1	.	-4.4
Cc1oc(-c2cccc(Cl)c2)nc1CS(=O)(=O)CC(=O)NCCN1CCOCC1	-2.7	-0.4	95.4*	-2.3	.
CCc1ccc(S(=O)(=O)Nc2cc(SCC(=O)O)c(O)c3ccccc23)cc1	-4.9	18.8	45.4	20.9	16.1
CC(c1ccccc1)N1C(=O)c2ccc(C(=O)Nc3ccccc3C(=O)O)cc2C1=O (centres undefined)	2.0	-4.0	97.6*	4.4	-8.3
Cc1ccc(-c2nc3ncccn3c2Nc2ccc3c(c2)OCCO3)cc1	-0.3	-2.0	95.8*	-2.7	0.0
Cc1[nH]c2ccccc2c1C(c1ccncc1)N1CCC(C)CC1 (centres undefined)	-3.5	-0.3	96.6*	.	-1.9
CCc1ccc(C(=O)CSc2ncn[nH]2)cc1	+	0.3	53.7	4.7	-0.1
COc1ccc(N2CCN(C(=O)Nc3ccccc3Cl)CC2)cc1	0.5	-1.2	86.6*	-5.0	-4.8
O=C1CSC(c2ccc([N+](=O)[O-])cc2)N1c1ccccc1 (centres undefined)	-7.0	0.3	98.1*	-2.4	-2.1

Compound activity (PubChem)
